In one series the test system is Renal. Briefly: NCI 60 five-concentration screen, renal subpanel. The format is cell-based. The note with it: Homo sapiens, 48 h, read-out: TGI Renal.
The subject of another series is Ovarian. Briefly: cells. The format is cell-based. To be noted: Homo sapiens, 48 h, read-out: TGI Ovarian.
For the next series, the system named is Melanoma. Briefly: NCI 60 five-concentration screen, melanoma subpanel. The format is cell-based. To be noted: Homo sapiens, 48 h, read-out: TGI Melanoma.
A further series has as its system NSCLC. Briefly: NCI 60 five-concentration screen, NSCLC subpanel. Type of series: cell-based. The note with it: Homo sapiens, 48 h, read-out: TGI NSCLC.
Series [1] relates to full NCI 60 cell panel. Briefly: NCI 60 five-concentration screen, panel mean. To be noted: Homo sapiens, 48 h; for IC (TGI): read-out: TGI MG-MID; for GI50: read-out: GI50 MG-MID; for CC50: read-out: LC50 MG-MID. The format is cell-based.
Another series concerns CNS. Briefly: cells. To be noted: Homo sapiens, 48 h, read-out: TGI CNS. The format is cell-based.
Another series has as its system Colon. Briefly: NCI 60 five-concentration screen, colon subpanel. The format is cell-based. The note with it: Homo sapiens, 48 h, read-out: TGI Colon.
The subject of the next series is Leukemia. Briefly: cells. The format is cell-based. To be noted: Homo sapiens, 48 h, read-out: TGI Leukemia.
Another series has as its system Breast. Briefly: cells. The format is cell-based. The note with it: Homo sapiens, 48 h, read-out: TGI Breast.
Another series deals with Prostate. Briefly: cells. The format is cell-based. To be noted: Homo sapiens, 48 h, read-out: TGI Prostate.
Series [2] concerns full NCI 60 cell panel. Briefly: NCI 60 Cell One-Dose Screen. Type of series: cell-based.
Another series has as its system cells. Briefly: Cell cycle effect. The format is cell-based. To be noted: data not presented.
Series [3] relates to Nox4 in B1647 cells. Briefly: Intracellular ROS after Nox2 silencing in B1647 cells. The format is cell-based, human. The note with it: siRNA against Nox2, 50 nM.
The subject of a further series is Nox4. Briefly: Nox4 expression by Western blotting in B1647 cells. The note with it: 24 h treatment; 10 µM. The format is cell-based, human. A digest of the protocol: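 B1647 cells were treated 24 h, then lysed 15 min on ice (1% Igepal, 150 mM NaCl, 50 mM Tris–HCl, 5 mM EDTA, protease inhibitors, orthovanadate, pH 8.0). 40 µg protein/lane ran on 10% SDS-PAGE and was transferred to nitrocellulose (100 V, 90 min). Blots were blocked in 5% milk in TBS/Tween, probed overnight at 4 °C with anti-Nox4 and anti-β-tubulin, then HRP secondaries, with luminol detection.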
On the technique in general: A western blot detects proteins with antibodies after separation by electrophoresis.

Series [4] relates to Nox4 in B1647 cells. Briefly: Intracellular ROS level. Type of series: cell-based, human. To be noted: 30 min treatment at 5 or 10 µM. A digest of the protocol:
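Human AML B1647 cells grown in IMDM with 5% human serum (37 °C, 5% CO₂) were treated 30 min with test compound in DMSO. Cells (1 × 10⁶/mL) were washed twice in PBS and loaded with 5 µM DCFH-DA for 20 min at 37 °C. Oxidized DCF fluorescence was read in a multiwell plate reader.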

The structures appear in SMILES notation. Read-outs that look alike come from different tables or passages of the source.

On to `CC[C@]1(O)C[C@H]2CN(CCc3c([nH]c4ccccc34)[C@@](C(=O)OC)(c3cc4c(cc3OC)N(C=O)[C@H]3[C@@](O)(C(=O)OC)[C@H](OC(C)=O)[C@]5(CC)C=CCN6CC[C@]43[C@@H]65)C2)C1` [Vincristine, reference compound], for which the IC (TGI) in the series on Renal came to 19.9 µM; with Ovarian, 19.9 µM; with Melanoma, 7.9 µM; in the series on NSCLC, 15.8 µM; in the series on full NCI 60 cell panel [1], 10 µM; in the series with CNS, 6.3 µM. Besides, the IC (TGI) in the series on Colon amounted to 4 µM; in the series with Leukemia, 15.8 µM; with Breast, 7.9 µM; in the series with Prostate, 6.3 µM.

Consider `COc1cc(/C=C2\C(=O)N(Cc3ccc(Cl)cc3)c3ccccc32)cc(OC)c1OC` [Compound 13], for which the IC (TGI) with Renal is 10.7 µM; with Melanoma, 8.9 µM; in the series on full NCI 60 cell panel [1] it was 10.7 µM; in the series on Colon it was 5.9 µM; in the series on Leukemia it was 4.9 µM; in the series with Prostate it was 7.6 µM. For the same compound, the GI50 (as a rule, the concentration giving 50% growth inhibition) in the series on full NCI 60 cell panel [1] worked out at 2.6 µM. Further, the CC50 in the series on full NCI 60 cell panel [1] was determined as 41.7 µM.

Turning to `COc1cc(/C=C2\C(=O)Nc3cc(OC(F)(F)F)ccc32)cc(OC)c1OC` [Compound 9], the GI50 with full NCI 60 cell panel [1] stood at 2.7 µM. The IC (TGI) in the series on full NCI 60 cell panel [1] was 12.3 µM; in the series on CNS it was 7.4 µM; with Breast, 8.7 µM.

Turning to `COc1cc(/N=C2\C(=O)N(Cc3ccccc3)c3ccccc32)cc(OC)c1OC` [Compound 19], the “growth inhibition in the one-dose screen” value with full NCI 60 cell panel [2] (RXF 393, CCRF-CEM, RPMI-8226 and HOP-92 cells, 10^−5 M, data not shown) is “growth inhibition”. Further, the “cytotoxic activity in the preliminary one-dose test” value with full NCI 60 cell panel [2] (single concentration 10^−5 M, 48 h incubation) is reported as “lack of cytotoxic activity”.

Consider `COc1ccc2c(c1)C(=Nc1cc(OC)c(OC)c(OC)c1)C(=O)N2` [Compound 18], for which, in the series with full NCI 60 cell panel [2], the “cytotoxic activity in the preliminary one-dose test” value is on record as “lack of cytotoxic activity”.

As to `COc1cc(/C=C2\C(=O)Nc3ccc(N(C)C)cc32)cc(OC)c1OC` [Compound 6], the IC (TGI) in the series with Renal was 49 µM; in the series on Ovarian, 32.4 µM; with full NCI 60 cell panel [1], 32.4 µM; with Leukemia it was 9.3 µM. Also, the GI50 with full NCI 60 cell panel [1] was 2.8 µM. Moreover, the CC50 with full NCI 60 cell panel [1] is 89.1 µM.

`COc1cc(/C=C2\C(=O)Nc3cc(Cl)ccc32)cc(OC)c1OC` [Compound 8]: the IC (TGI) in the series on Renal is 4.9 µM; in the series on Ovarian, 5.4 µM; in the series on Melanoma, 6.8 µM; in the series with NSCLC, 8.3 µM; with full NCI 60 cell panel [1], 5.4 µM; in the series with CNS it was 5 µM. In addition, the IC (TGI) in the series on Colon was 5.4 µM; in the series on Leukemia, 3.6 µM; with Breast, 4.1 µM; with Prostate, 5.4 µM. Also, the GI50 in the series on full NCI 60 cell panel [1] stood at 1.3 µM. Moreover, the CC50 with full NCI 60 cell panel [1] worked out at 24 µM. In addition, in the series with cells, the “proportion of cells in G2/M” value is “increased proportion of cells in G2/M”.

For `COc1cc(/C=C2/C(=O)N(C)c3ccc(O)cc32)cc(OC)c1OC` [Compound 10], in the series with full NCI 60 cell panel [1], the concentration for 50% growth inhibition (GI50) came out at 4.4 µM. The IC (TGI) with full NCI 60 cell panel [1] amounted to 17.4 µM; in the series on CNS, 17.4 µM; with Leukemia it was 8.3 µM; with Prostate, 6.3 µM.

On to `COc1ccc(CN2C(=O)/C(=C/c3cc(OC)c(OC)c(OC)c3)c3cc(OC)ccc32)cc1` [Compound 15], for which the IC (TGI) came out at 8.9 µM in the series with Renal; 8.9 µM with Ovarian; 5.7 µM in the series with Melanoma; 8.9 µM in the series on full NCI 60 cell panel [1]; 7.4 µM with CNS; 3.8 µM in the series with Colon. Besides, in the series with full NCI 60 cell panel [1], the CC50 came out at 34.7 µM.

In the case of `COc1cc(/C=C2\C(=O)N(C)c3ccc(Cl)cc32)cc(OC)c1OC` [Compound 12], the IC (TGI) with Renal came to 24 µM; with Melanoma, 21.4 µM; with full NCI 60 cell panel [1], 21.4 µM. The 50% growth inhibitory concentration (GI50) with full NCI 60 cell panel [1] was found to be 4.5 µM.

For the compound `COc1ccc2c(c1)/C(=C\c1cc(OC)c(OC)c(OC)c1)C(=O)N2C` [Compound 11], the IC (TGI) with Renal is 24 µM; in the series with Melanoma, 21.9 µM; in the series with full NCI 60 cell panel [1], 21.9 µM; in the series on Leukemia, 7.6 µM; in the series with Breast it was 21.9 µM. Besides, the CC50 with full NCI 60 cell panel [1] was 89.1 µM.

As for `COc1ccc(CN2C(=O)/C(=C\c3cc(OC)c(OC)c(OC)c3)c3ccccc32)cc1` [Compound 14], the IC (TGI) in the series on Renal amounted to 9.1 µM; in the series with Melanoma, 4.5 µM; in the series with NSCLC it was 9.3 µM; in the series on full NCI 60 cell panel [1], 9.3 µM; in the series on Colon, 3.6 µM. For the same compound, the GI50 with full NCI 60 cell panel [1] amounted to 2.1 µM. For the same compound, the CC50 in the series with full NCI 60 cell panel [1] came to 35.5 µM.

Take `COc1ccc(OC)c2c1NC(=O)/C2=C\c1cc(OC)c(OC)c(OC)c1` [Compound 3]: the IC (TGI) in the series with full NCI 60 cell panel [1] was 19.5 µM; in the series on Breast, 19 µM.

Turning to `COc1cc(/C=C2\C(=O)Nc3ccc(Br)cc32)cc(OC)c1OC` [Compound 5], the “ROS production in Nox2 silenced cells vs scrambled cells” value with Nox4 in B1647 cells [3] is given as “inhibited ROS production to the same extent”. Further, the Nox4 expression entry with Nox4 is “downregulate Nox4 expression”. Moreover, in the series with Nox4 in B1647 cells [4], the ROS generation result is listed as “partially inhibited”. Also, the IC (TGI) with Melanoma amounted to 76 µM; in the series with full NCI 60 cell panel [1], 67.6 µM; in the series on Leukemia, 49 µM. Further, the GI50 in the series with full NCI 60 cell panel [1] amounted to 7.9 µM.

As to `COc1cc(/C=C2/C(=O)Nc3cc(C)c(O)cc32)cc(OC)c1OC` [Compound 7], in the series with Nox4 in B1647 cells [3], the “ROS production in Nox2 silenced cells vs scrambled cells” value is “inhibited ROS production to the same extent”. Moreover, in the series with Nox4, the Nox4 expression entry is “downregulate Nox4 expression”. Besides, the ROS generation result with Nox4 in B1647 cells [4] was “partially inhibited”. In the series with full NCI 60 cell panel [1], the GI50 was determined as 4.3 µM, the CC50 came to 69.2 µM and the IC (TGI) stood at 20.9 µM. For the same compound, the IC (TGI) in the series with Leukemia was 8.7 µM.

The values above are taken from PMC3712647 (European journal of medicinal chemistry, 2013).
